In ChEMBL document CHEMBL1123397, “Antiarrhythmic activity of 17 beta-aminoestratrienes. Comparison of 3-ols and 3-acetates with the corresponding 3-(3-amino-2-hydroxypropyl) ethers” (1986):
In brackets after ≈: the same amount, converted by molar mass. Activity calls are given as the source filed them. The calls are words filed in the database; no cut-off is given here.

Tests used:
Cavia porcellus [1] = species: Cavia porcellus; assay: Concentration required to reduce maximum following frequencu (MFF) of isolated guinea pig atria by 25%; format: functional
How it was run: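 Guinea pig left atria in an organ bath of Krebs solution at 35 °C, gassed with carbogen, electrically driven, isometric contractions recorded. Drugs added cumulatively; maximum following frequency determined 6 min after each concentration. Concentration reducing MFF by 25% (EC25) calculated from six preparations.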

Mus musculus [2] = species: Mus musculus; assay: ED 50 value against aconitine-induced arrhythmias in mice; IA is Inactive; format: functional, organism-based
How it was run: (§1)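 Anaesthetised mice were given test compound intraperitoneally, then aconitine intravenously to induce arrhythmia. At least three doses were tested in separate groups (n = 6-10). ED50 is the dose raising the arrhythmogenic aconitine dose 50% above the control requirement.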

Rattus norvegicus [3] = assay: Effective dose that antagonized arrhythmias evoked by coronary artery ligation in the rat was measured at 1.0 mg/kg dose; format: functional
Rattus norvegicus [4] = assay: Effect on heart rate after isoprenaline induced tachycardia in the anesthetized rat at 2 mg/kg dose; format: functional
How it was run: (§2)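 Same ligation protocol in anaesthetised male Wistar rats. Heart rate was taken from the lead II ECG at three points: just before i.v. drug or vehicle, 14 min after it (just before isoprenaline 10 μg/kg), and 1 min after isoprenaline. Pre vs post rates and isoprenaline responses vs controls were compared by Student's t test. Mean ± SEM of 7-12 observations.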

Rattus norvegicus [5] = assay: Effect on heart rate before isoprenaline induced tachycardia in the anesthetized rat at 2 mg/kg dose; format: functional
How it was run: (§3)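 Test drug or vehicle was given i.v., and isoprenaline (10 µg/kg) 14 min later. Heart rate was read from the lead II ECG just before drug, at 14 min (pre-isoprenaline) and 1 min after isoprenaline. Compared by Student's t test; 7–12 animals per group; mean ± SEM.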

Rattus norvegicus [6] = assay: Effect on heart rate on 1 min post isoprenaline induced tachycardia in the anesthetized rat at 2.0 mg/kg dose.; format: functional; how it was run: as §3
Rattus norvegicus [7] = assay: Compound was tested for antagonism of Ventricular Fibrilloflutter (VF) evoked by coronary artery ligation in the rat measured at 0.5 mg/kg dose; format: functional, Heart
How it was run: (§4)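 Male Wistar rats, anaesthetised and artificially ventilated, with left thoracotomy; silk suture under main left coronary artery. After stabilization, test drug or vehicle i.v.; 14 min later isoprenaline 10 μg/kg; 1 min after that the ligature was tightened and VF incidence recorded over 30 min. Carotid pressure and lead II ECG monitored continuously. 7-12 animals per group.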

Rattus norvegicus [8] = assay: Compound was tested for antagonism of Ventricular Fibrilloflutter (VF) evoked by coronary artery ligation in the rat measured at 1 mg/kg dose; format: functional, Heart; how it was run: as §4
Rattus norvegicus [9] = assay: Antagonism of Ventricular Fibrilloflutter (VF) evoked by coronary artery ligation in the rat measured at 2 mg/kg dose; format: functional, Heart; how it was run: as §4
Rattus norvegicus [10] = assay: Mean change in heart rate recorded 14 min after the administration of compound.; format: functional; how it was run: as §3
Rattus norvegicus [11] = species: Rattus norvegicus; assay: Maximum increase in heart rate evoked by isoprenaline.; format: functional; how it was run: as §3
Rattus norvegicus [12] = assay: Compound was tested for antagonism of Ventricular Fibrilloflutter (VF) evoked by coronary artery ligation in the rat measured at 0.05 mg/kg dose; format: functional, Heart; how it was run: as §4
Rattus norvegicus [13] = assay: Compound was tested for antagonism of arrhythmias evoked by coronary artery ligation in the rat measured at 1 mg/kg dose; format: functional; how it was run: as §4
Mus musculus [14] = species: Mus musculus; assay: ED 50 value against aconitine-induced arrhythmias in mice; format: functional; how it was run: as §1
Rattus norvegicus [15] = assay: Compound that antagonized arrhythmias evoked by coronary artery ligation in the rat was measured at 0.2 mg/kg dose; format: functional; how it was run: as §4
Rattus norvegicus [16] = assay: Compound was tested for antagonism of Ventricular Fibrilloflutter (VF) evoked by coronary artery ligation in the rat measured at 0.2 mg/kg dose; format: functional, Heart; how it was run: as §4
Rattus norvegicus [17] = assay: Effect on heart rate before isoprenaline induced tachycardia in the anesthetized rat at 0.2 mg/kg dose; format: functional; how it was run: as §2
Rattus norvegicus [18] = assay: Effect on heart rate 1 min post isoprenaline induced tachycardia in the anesthetized rat at 0.2 mg/kg dose.; format: functional; how it was run: as §2
Cavia porcellus [19] = species: Cavia porcellus; assay: Compound was tested for antiarrhythmic activity expressed as action potential height (AP) in guinea pig atria at 2(ug/mL) concentration; format: functional, Heart
How it was run: (§5)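 Guinea pig left atria pinned in a recording chamber, superfused with carbogen-gassed Krebs solution at 35 ± 0.5 °C and electrically stimulated. Transmembrane action potentials were recorded with conventional microelectrodes, giving RMP, AP height, APD50, APD90 and maximum rate of depolarization. Values are mean ± SEM from n cells across five preparations.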

Cavia porcellus [20] = species: Cavia porcellus; assay: Compound was tested for antiarrhythmic activity (time taken to reach 50% repolarization) in guinea pig atria at 2(ug/mL) concentration; format: functional, Heart; how it was run: as §5
Cavia porcellus [21] = species: Cavia porcellus; assay: Compound was tested for antiarrhythmic activity (time taken to reach 50% repolarization) in guinea pig atria at 4(ug/mL) concentration; format: functional, Heart; how it was run: as §5
Cavia porcellus [22] = species: Cavia porcellus; assay: Compound was tested for antiarrhythmic activity (time taken to reach 50% repolarization) in guinea pig atria at 8(ug/mL) concentration; format: functional, Heart; how it was run: as §5
Cavia porcellus [23] = species: Cavia porcellus; assay: Compound was tested for antiarrhythmic activity (time taken to reach 90% repolarization) in guinea pig atria at 2(ug/mL) concentration; format: functional, Heart; how it was run: as §5
Cavia porcellus [24] = species: Cavia porcellus; assay: Compound was tested for antiarrhythmic activity (time taken to reach 90% repolarization) in guinea pig atria at 4(ug/mL) concentration; format: functional, Heart; how it was run: as §5
Cavia porcellus [25] = species: Cavia porcellus; assay: Compound was tested for antiarrhythmic activity (time taken to reach 90% repolarization) in guinea pig atria at 8(ug/mL) concentration; format: functional, Heart; how it was run: as §5
Cavia porcellus [26] = species: Cavia porcellus; assay: Compound was tested for antiarrhythmic activity expressed as action potential height (AP) in guinea pig atria at 4(ug/mL) concentration; format: functional, Heart; how it was run: as §5
Cavia porcellus [27] = species: Cavia porcellus; assay: Compound was tested for antiarrhythmic activity expressed as action potential height (AP) in guinea pig atria at 8(ug/mL) concentration; format: functional, Heart; how it was run: as §5
Cavia porcellus [28] = species: Cavia porcellus; assay: Compound was tested for antiarrhythmic activity (maximum rate of phase 0 depolarization- MRD) in guinea pig atria at 2(ug/mL) concentration; format: functional, Heart; how it was run: as §5
Cavia porcellus [29] = species: Cavia porcellus; assay: Compound was tested for antiarrhythmic activity (maximum rate of phase 0 depolarization- MRD) in guinea pig atria at 4(ug/mL) concentration; format: functional, Heart; how it was run: as §5
Cavia porcellus [30] = species: Cavia porcellus; assay: Compound was tested for antiarrhythmic activity (maximum rate of phase 0 depolarization- MRD) in guinea pig atria at 8(ug/mL) concentration; format: functional, Heart; how it was run: as §5
Cavia porcellus [31] = species: Cavia porcellus; assay: Compound was tested for antiarrhythmic activity expressed as resting membrane potential (RMP) in guinea pig atria at 2 ug/mL concentration; format: functional; conditions: Heart; how it was run: as §5
Cavia porcellus [32] = species: Cavia porcellus; assay: Compound was tested for antiarrhythmic activity expressed as resting membrane potential (RMP) in guinea pig atria at 4 ug/mL concentration; format: functional; conditions: Heart; how it was run: as §5
Cavia porcellus [33] = species: Cavia porcellus; assay: Compound was tested for antiarrhythmic activity expressed as resting membrane potential (RMP) in guinea pig atria at 8 ug/mL concentration; format: functional; conditions: Heart; how it was run: as §5
Rattus norvegicus [34] = assay: Effective dose of compound that antagonized arrhythmias evoked by coronary artery ligation in the rat was measured at 0.5 mg/kg dose; format: functional
Rattus norvegicus [35] = assay: Effect on heart rate after isoprenaline induced tachycardia in the anesthetized rat at 0.5 mg/kg dose; format: functional; how it was run: as §2
Rattus norvegicus [36] = assay: Effect on heart rate before isoprenaline induced tachycardia in the anesthetized rat at 0.5 mg/kg dose; format: functional; how it was run: as §2
Rattus norvegicus [37] = assay: Effect on heart rate on 1 min post isoprenaline induced tachycardia in the anesthetized rat at 0.5 mg/kg dose.; format: functional; how it was run: as §3
Rattus norvegicus [38] = assay: Effect of teh compound on heart rate on 1 min post isoprenaline induced tachycardia in the anesthetized rat at 2.0 mg/kg dose.; format: functional; how it was run: as §2

`CN(C)C1[C@H](O)C[C@H]2[C@@H]3CCc4cc(OCC(O)CNC(C)(C)C)ccc4[C@H]3CC[C@]12C` (some centres not stated) was tested, and the EC25 (Cavia porcellus [1]) was 17.1 µg/mL (≈ 38.5 µM), the ED50 (Mus musculus [2]) was “inactive” and the ED50 (Rattus norvegicus [3]) was 0.5 mg/kg. For the same compound, the Heart rate (Rattus norvegicus [4]) was 325 beats min-1, the Heart rate (Rattus norvegicus [5]) was 393 beats min-1 and the Heart rate (Rattus norvegicus [6]) was 340 beats min-1. It also gave a VF (Rattus norvegicus [7]) of 44%, a VF (Rattus norvegicus [8]) of 38% and a VF (Rattus norvegicus [9]) of 0%. The Change (Rattus norvegicus [10]) was -17.3% and the Increase (Rattus norvegicus [11]) was 4.6%.
With `CNC1[C@H](O)C[C@H]2[C@@H]3CCc4cc(OCC(O)CNC(C)(C)C)ccc4[C@H]3CC[C@]12C` (some centres not stated) the EC25 (Cavia porcellus [1]) was 38.6 µg/mL (≈ 89.6 µM), the ED50 (Mus musculus [2]) was “inactive” and the ED50 (Rattus norvegicus [3]) was 0.7 mg/kg. For the same compound, the VF (Rattus norvegicus [12]) was 67%, the Heart rate (Rattus norvegicus [4]) was 294 beats min-1 and the Heart rate (Rattus norvegicus [5]) was 415 beats min-1. It also gave a Heart rate (Rattus norvegicus [6]) of 302 beats min-1, a VF (Rattus norvegicus [9]) of 0% and a VF (Rattus norvegicus [13]) of 25%. For the same compound, the Change (Rattus norvegicus [10]) was -29.2% and the Increase (Rattus norvegicus [11]) was 3%.
For `CNC1[C@H](O)C[C@H]2[C@@H]3CCc4cc(OC(C)=O)ccc4[C@H]3CC[C@]12C` (some centres not stated), the EC25 (Cavia porcellus [1]) was 5.06 µg/mL (≈ 14.7 µM), the ED50 (Mus musculus [14]) was 9 mg/kg and the ED50 at 0.2 mg/kg (Rattus norvegicus [15]) was < 0.2 mg/kg. The VF (Rattus norvegicus [16]) was 29%, the Heart rate (Rattus norvegicus [17]) was 403 beats min-1 and the Change (Rattus norvegicus [10]) was -10.9%. The Increase (Rattus norvegicus [11]) was 9.2% and the Heart rate (Rattus norvegicus [18]) was 392 beats min-1.
Compound `CC(=O)Oc1ccc2c(c1)CC[C@@H]1[C@@H]2CC[C@]2(C)C(N(C)C)[C@H](O)C[C@@H]12` (some centres not stated) has an EC25 (Cavia porcellus [1]) of 0.99 µg/mL (≈ 2.77 µM) and an ED50 (Mus musculus [14]) of 6.5 mg/kg.
For `CN(C)C1[C@H](O)C[C@H]2[C@@H]3CCc4cc(O)ccc4[C@H]3CC[C@]12C` (some centres not stated), the AP (Cavia porcellus [19]) was 78.9 mV, the APD50 (Cavia porcellus [20]) was 29.6 ms and the APD50 (Cavia porcellus [21]) was 29 ms. It also gave an APD50 (Cavia porcellus [22]) of 43.5 ms, an APD90 (Cavia porcellus [23]) of 70.9 ms and an APD90 (Cavia porcellus [24]) of 74.2 ms. For the same compound, the APD90 (Cavia porcellus [25]) was 98.9 ms, the AP (Cavia porcellus [26]) was 73.5 mV and the AP (Cavia porcellus [27]) was 69.9 mV. It also gave an MRD (Cavia porcellus [28]) of 86 V s-1, an MRD (Cavia porcellus [29]) of 60.1 V s-1 and an MRD (Cavia porcellus [30]) of 30.5 V s-1. It also gave an RMP (Cavia porcellus [31]) of 70.1 mV, an RMP (Cavia porcellus [32]) of 71.8 mV and an RMP (Cavia porcellus [33]) of 69.3 mV. For the same compound, the EC25 (Cavia porcellus [1]) was 1.86 µg/mL (≈ 5.9 µM), the ED50 (Mus musculus [14]) was 11.5 mg/kg and the ED50 (Rattus norvegicus [34]) was 0.15 mg/kg. It also gave a VF (Rattus norvegicus [16]) of 33%, a Heart rate (Rattus norvegicus [35]) of 434 beats min-1 and a Heart rate (Rattus norvegicus [36]) of 442 beats min-1. The Heart rate (Rattus norvegicus [37]) was 490 beats min-1, the VF (Rattus norvegicus [7]) was 13% and the VF (Rattus norvegicus [9]) was 0%. The Change (Rattus norvegicus [10]) was -1.8% and the Increase (Rattus norvegicus [11]) was 12.9%.
With `CNC1CC[C@H]2[C@@H]3CCc4cc(OCC(O)CNC(C)C)ccc4[C@H]3CC[C@]12C` (some centres not stated) the EC25 (Cavia porcellus [1]) was 11.9 µg/mL (≈ 29.7 µM), the ED50 (Mus musculus [2]) was “inactive” and the Heart rate (Rattus norvegicus [38]) was 318 beats min-1. The Heart rate (Rattus norvegicus [4]) was 315 beats min-1, the Heart rate (Rattus norvegicus [5]) was 407 beats min-1 and the Change (Rattus norvegicus [10]) was -22.6%. It also gave an Increase (Rattus norvegicus [11]) of 1%.
In the case of `CN(C)C1CC[C@H]2[C@@H]3CCc4cc(O)ccc4[C@H]3CC[C@]12C` (some centres not stated), the EC25 (Cavia porcellus [1]) is reported as 1.65 µg/mL (≈ 5.51 µM) and the ED50 (Mus musculus [14]) is reported as 4.4 mg/kg.
